Ten molecules from ChEMBL document CHEMBL2390947, “New insight into adenosine receptors selectivity derived from a novel series of [5-substituted-4-phenyl-1,3-thiazol-2-yl] benzamides and furamides” (Eur J Med Chem, 2013) can be followed below.

Sequence of Adenosine receptor A2a (P29274 whole entry): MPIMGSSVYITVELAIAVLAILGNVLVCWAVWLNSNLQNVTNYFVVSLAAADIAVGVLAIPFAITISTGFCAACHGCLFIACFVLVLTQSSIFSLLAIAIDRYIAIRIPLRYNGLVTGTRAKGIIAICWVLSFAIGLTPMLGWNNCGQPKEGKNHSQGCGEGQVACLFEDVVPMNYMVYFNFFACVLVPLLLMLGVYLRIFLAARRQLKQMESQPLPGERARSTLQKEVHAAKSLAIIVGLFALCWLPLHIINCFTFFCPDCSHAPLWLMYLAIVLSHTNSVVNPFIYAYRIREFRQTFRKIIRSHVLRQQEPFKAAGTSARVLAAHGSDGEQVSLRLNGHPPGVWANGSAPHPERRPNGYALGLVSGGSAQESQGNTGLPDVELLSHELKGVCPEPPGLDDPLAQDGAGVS

For the first experiment, the species on record is Homo sapiens. In words: Selectivity ratio of Ki for human adenosine A2A receptor to Ki for human adenosine A3 receptor.
On to `Cc1sc2nc(-c3sc(NC(=O)c4ccco4)nc3-c3ccccc3)nc(N)c2c1C`, for which the Ratio Ki is 8.

The species entered for the next experiment is Homo sapiens. Kind of experiment: Selectivity ratio of Ki for human adenosine A2B receptor to Ki for human adenosine A3 receptor.
In the case of `Cc1sc2nc(-c3sc(NC(=O)c4ccco4)nc3-c3ccccc3)nc(N)c2c1C`, the Ratio Ki was above 13.

The species named for the next experiment is Homo sapiens. In words: Selectivity ratio of Ki for human adenosine A1 receptor to Ki for human adenosine A2B receptor.
In the case of `O=C(Nc1nc(-c2ccccc2)c(-c2ccccn2)s1)c1ccco1`, the Ratio Ki turned out to be 0.33.

For a further experiment, the target named is T1, Adenosine receptors; A1 & A3 (Homo sapiens) (UniProt P30542+P0DMS8). Kind of experiment: Selectivity ratio of Ki for human adenosine A1 receptor to Ki for human adenosine A3 receptor.
With `Cc1sc2nc(-c3sc(NC(=O)c4ccco4)nc3-c3ccccc3)nc(N)c2c1C`, the Ratio Ki amounted to 16.

For another experiment, the species on record is Homo sapiens. Kind of experiment: Selectivity ratio of Ki for human adenosine A2A receptor to Ki for human adenosine A2B receptor.
On to `O=C(Nc1nc(-c2ccccc2)c(-c2ccccn2)s1)c1ccco1`, for which the Ratio Ki worked out at 0.23.

A further experiment deals with T1, Adenosine receptors; A1 & A3 (Homo sapiens). In words: Selectivity ratio of Ki for human adenosine A3 receptor to Ki for human adenosine A1 receptor.
As for `O=C(Nc1nc(-c2ccccc2)c(-c2ccncc2)s1)c1ccco1`, the Ratio Ki came out at 16.

For another experiment, the species on record is Homo sapiens. Kind of experiment: Selectivity ratio of Ki for human adenosine A2A receptor to Ki for human adenosine A1 receptor.
On to `O=C(Nc1nc(-c2ccccc2)c(-c2ccncc2)s1)c1ccco1`, for which the Ratio Ki was 11.

The species named for the next experiment is Homo sapiens. In words: Selectivity ratio of Ki for human adenosine A3 receptor to Ki for human adenosine A2A receptor.
In the case of `COc1ccc(C(=O)Nc2nc(-c3ccccc3)c(C(=O)c3ccccn3)s2)cc1`, the Ratio Ki was found to be 1.6.

`O=C(Nc1nc(-c2ccccc2)c(C(=O)c2ccccn2)s1)c1ccco1`: the Ratio Ki came out at 13.

The species named for a further experiment is Homo sapiens. In words: Selectivity ratio of Ki for human adenosine A1 receptor to Ki for human adenosine A2A receptor.
With `COc1ccc(C(=O)Nc2nc(-c3ccccc3)c(C(=O)c3ccccn3)s2)cc1`, the Ratio Ki came out at 5.7.

As to `O=C(Nc1nc(-c2ccccc2)c(C(=O)c2ccccn2)s1)c1ccco1`, the Ratio Ki amounted to 5.

Regarding `CN(C)c1nc(N)nc(-c2sc(NC(=O)c3ccco3)nc2-c2ccccc2)n1`, the Ratio Ki came to 3.

The next experiment deals with T2, Adenosine receptor A1 (Homo sapiens, UniProt P30542).
T2 sequence (P30542 whole entry): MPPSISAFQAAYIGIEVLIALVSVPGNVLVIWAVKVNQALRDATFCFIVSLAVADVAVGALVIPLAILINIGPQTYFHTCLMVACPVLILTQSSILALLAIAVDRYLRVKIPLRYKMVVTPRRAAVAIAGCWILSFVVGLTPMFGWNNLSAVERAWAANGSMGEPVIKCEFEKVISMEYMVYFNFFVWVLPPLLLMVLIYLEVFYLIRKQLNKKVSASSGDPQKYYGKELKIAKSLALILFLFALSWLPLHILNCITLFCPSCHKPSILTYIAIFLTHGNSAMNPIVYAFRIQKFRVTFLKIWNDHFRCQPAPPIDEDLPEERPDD
In words: Displacement of [3H]CCPA from human adenosine A1 receptor expressed in CHO cells. It is filed as cell-based. In a few lines:
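Agonist radioligand competition on membranes from CHO cells stably transfected with human A1 receptor (1000 × g spin to clear debris, crude membranes pelleted at 100,000 × g, stored at -80 °C). Tracer 1 nM [3H]CCPA; non-specific binding defined with 1 mM theophylline. Ki computed from competition curves.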
(Loss of bound radioactivity is the signal in a displacement assay; it reports binding, not function.)
`O=C(Nc1nc(-c2ccccc2)c(C(=O)c2cccnc2)s1)c1ccco1`: the Ki (usually the dissociation constant of the complex between target and ligand, obtained from inhibition or displacement) came to 177 nM.

As for `O=C(Nc1nc(-c2ccccc2)c(-c2nc3ccccc3c(=O)[nH]2)s1)c1ccco1`, the inhibitory constant (Ki) was above 10000 nM.

On to `Nc1nc(-c2sc(NC(=O)c3ccccc3)nc2-c2ccccc2)nc2sc3c(c12)CCCC3`, for which the inhibition constant (Ki) is above 10000 nM.

`O=C(Nc1nc(-c2ccccc2)c(-c2ccccn2)s1)c1ccco1`: the inhibition constant Ki worked out at 276 nM.

In turn, `Cc1ccc(C(=O)Nc2nc(-c3ccccc3)c(-c3nc(N)nc(N(C)C)n3)s2)cc1` registered a Ki of 3630 nM.

The molecule `COc1ccc(C(=O)Nc2nc(-c3ccccc3)c(C(=O)c3ccccn3)s2)cc1` displayed a Ki of 688 nM.

On to `O=C(Nc1nc(-c2ccccc2)c(-c2ccncc2)s1)c1ccco1`, for which the affinity corresponds to a Ki of 0.58 nM.

The molecule `O=C(Nc1nc(-c2ccccc2)c(C(=O)c2ccccn2)s1)c1ccco1` showed a Ki of 406 nM.

`Cc1sc2nc(-c3sc(NC(=O)c4ccco4)nc3-c3ccccc3)nc(N)c2c1C` came in with an inhibition constant (Ki) of 12000 nM.

`CN(C)c1nc(N)nc(-c2sc(NC(=O)c3ccco3)nc2-c2ccccc2)n1` came in with a Ki of 536 nM.

For the next experiment, the target named is Adenosine receptor A2a (Homo sapiens, UniProt P29274). Kind of experiment: Displacement of [3H]NECA from human adenosine A2A receptor expressed in CHO cells. It is filed as cell-based. In a few lines:
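Membranes prepared from stably transfected CHO cells expressing human A2A receptor by two-step centrifugation (1000 × g, then 100,000 × g), frozen and kept at -80 °C. Competition against 30 nM [3H]NECA, with 100 µM R-PIA for non-specific binding. Ki obtained by competition-curve fitting.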
As to `O=C(Nc1nc(-c2ccccc2)c(C(=O)c2cccnc2)s1)c1ccco1`, the Ki is 552 nM.

`O=C(Nc1nc(-c2ccccc2)c(-c2nc3ccccc3c(=O)[nH]2)s1)c1ccco1` returned a Ki of 8780 nM.

Molecule `Nc1nc(-c2sc(NC(=O)c3ccccc3)nc2-c2ccccc2)nc2sc3c(c12)CCCC3` had a Ki above 10000 nM.

For the molecule `O=C(Nc1nc(-c2ccccc2)c(-c2ccccn2)s1)c1ccco1`, the inhibitory constant (Ki) came to 193 nM.

The molecule `Cc1ccc(C(=O)Nc2nc(-c3ccccc3)c(-c3nc(N)nc(N(C)C)n3)s2)cc1` yielded an inhibitory constant (Ki) of 562 nM.

Turning to `COc1ccc(C(=O)Nc2nc(-c3ccccc3)c(C(=O)c3ccccn3)s2)cc1`, the affinity, expressed as Ki, was 128 nM.

As for `O=C(Nc1nc(-c2ccccc2)c(-c2ccncc2)s1)c1ccco1`, the Ki worked out at 6.65 nM.

In the case of `O=C(Nc1nc(-c2ccccc2)c(C(=O)c2ccccn2)s1)c1ccco1`, the inhibition constant Ki came out at 74.7 nM.

The molecule `Cc1sc2nc(-c3sc(NC(=O)c4ccco4)nc3-c3ccccc3)nc(N)c2c1C` registered a Ki of 5950 nM.

`CN(C)c1nc(N)nc(-c2sc(NC(=O)c3ccco3)nc2-c2ccccc2)n1` came in with an inhibition constant Ki of 179 nM.

For a further experiment, the target named is T3, Adenosine receptor A2b (Homo sapiens, UniProt P29275).
T3 sequence (P29275 whole entry): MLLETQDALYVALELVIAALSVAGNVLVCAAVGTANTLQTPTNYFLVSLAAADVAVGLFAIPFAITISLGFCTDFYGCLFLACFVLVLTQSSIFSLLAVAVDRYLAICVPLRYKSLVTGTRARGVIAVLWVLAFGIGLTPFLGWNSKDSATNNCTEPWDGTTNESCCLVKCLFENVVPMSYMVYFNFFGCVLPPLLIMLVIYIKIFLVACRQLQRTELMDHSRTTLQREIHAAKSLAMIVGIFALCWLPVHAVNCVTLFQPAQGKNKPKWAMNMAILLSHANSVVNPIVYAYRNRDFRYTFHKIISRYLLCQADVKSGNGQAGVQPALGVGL
In words: Antagonist activity at human adenosine A2B receptor expressed in CHO cells assessed as inhibition of NECA-stimulated adenylyl cyclase activity. It is filed as functional, cell-based. In a few lines: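 Affinity at human A2B receptor taken from inhibition of NECA-stimulated adenylyl cyclase activity. Membranes from stably transfected CHO cells were obtained by a single high-speed spin of the homogenate, resuspended in 50 mM Tris/HCl pH 7.4 and used at once.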
`O=C(Nc1nc(-c2ccccc2)c(C(=O)c2cccnc2)s1)c1ccco1`: the Ki is above 10000 nM.

`O=C(Nc1nc(-c2ccccc2)c(-c2nc3ccccc3c(=O)[nH]2)s1)c1ccco1`: the Ki was above 10000 nM.

For the molecule `Nc1nc(-c2sc(NC(=O)c3ccccc3)nc2-c2ccccc2)nc2sc3c(c12)CCCC3`, the Ki is above 10000 nM.

`O=C(Nc1nc(-c2ccccc2)c(-c2ccccn2)s1)c1ccco1`: the Ki was 841 nM.

Consider `Cc1ccc(C(=O)Nc2nc(-c3ccccc3)c(-c3nc(N)nc(N(C)C)n3)s2)cc1`, for which the Ki is above 30000 nM.

With `COc1ccc(C(=O)Nc2nc(-c3ccccc3)c(C(=O)c3ccccn3)s2)cc1`, the Ki is above 10000 nM.

In the case of `O=C(Nc1nc(-c2ccccc2)c(-c2ccncc2)s1)c1ccco1`, the inhibition constant (Ki) is 2.78 nM.

For `O=C(Nc1nc(-c2ccccc2)c(C(=O)c2ccccn2)s1)c1ccco1`, the Ki came to 9110 nM.

As to `Cc1sc2nc(-c3sc(NC(=O)c4ccco4)nc3-c3ccccc3)nc(N)c2c1C`, the Ki is above 10000 nM.

Consider `CN(C)c1nc(N)nc(-c2sc(NC(=O)c3ccco3)nc2-c2ccccc2)n1`, for which the inhibition constant Ki is 8000 nM.

In the next experiment the target is T4, Adenosine receptor A3 (Homo sapiens, UniProt P0DMS8).
T4 sequence (P0DMS8 whole entry): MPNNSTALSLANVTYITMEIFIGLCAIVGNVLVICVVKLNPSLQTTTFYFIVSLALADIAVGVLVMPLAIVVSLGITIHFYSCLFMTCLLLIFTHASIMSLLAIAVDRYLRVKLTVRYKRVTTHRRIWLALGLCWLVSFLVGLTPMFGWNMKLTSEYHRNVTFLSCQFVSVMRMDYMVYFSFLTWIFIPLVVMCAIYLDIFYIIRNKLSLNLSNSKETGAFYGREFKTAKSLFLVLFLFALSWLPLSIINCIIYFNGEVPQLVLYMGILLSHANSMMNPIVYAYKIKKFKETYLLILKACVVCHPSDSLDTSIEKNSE
Kind of experiment: Displacement of [3H]HEMADO from human adenosine A3 receptor expressed in CHO cells. The experiment is classed as cell-based. Put shortly:
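Human A3 receptor binding in membranes from stably transfected CHO cells (low-speed then 100,000 × g pellet, stored at -80 °C). Radioligand was the agonist [3H]HEMADO at 1 nM; non-specific binding measured with 100 µM R-PIA. Ki values derived from competition experiments.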
Take `O=C(Nc1nc(-c2ccccc2)c(C(=O)c2cccnc2)s1)c1ccco1`: the Ki was found to be 1870 nM.

Molecule `O=C(Nc1nc(-c2ccccc2)c(-c2nc3ccccc3c(=O)[nH]2)s1)c1ccco1` returned an inhibitory constant (Ki) of 3930 nM.

With `Nc1nc(-c2sc(NC(=O)c3ccccc3)nc2-c2ccccc2)nc2sc3c(c12)CCCC3`, the inhibition constant Ki is above 10000 nM.

`O=C(Nc1nc(-c2ccccc2)c(-c2ccccn2)s1)c1ccco1`: the affinity corresponds to a Ki of 2040 nM.

`Cc1ccc(C(=O)Nc2nc(-c3ccccc3)c(-c3nc(N)nc(N(C)C)n3)s2)cc1` registered an inhibition constant Ki of 816 nM.

As for `COc1ccc(C(=O)Nc2nc(-c3ccccc3)c(C(=O)c3ccccn3)s2)cc1`, affinity was put at a Ki of 201 nM.

Molecule `O=C(Nc1nc(-c2ccccc2)c(-c2ccncc2)s1)c1ccco1` yielded a Ki of 9.36 nM.

In turn, `O=C(Nc1nc(-c2ccccc2)c(C(=O)c2ccccn2)s1)c1ccco1` gave a Ki of 951 nM.

In the case of `Cc1sc2nc(-c3sc(NC(=O)c4ccco4)nc3-c3ccccc3)nc(N)c2c1C`, the Ki stood at 746 nM.

As to `CN(C)c1nc(N)nc(-c2sc(NC(=O)c3ccco3)nc2-c2ccccc2)n1`, the Ki came to 918 nM.

The test system of a further experiment is adenosine A3/A2A receptor ratio (Homo sapiens). In words: Selectivity ratio of Ki for human adenosine A2A receptor to Ki for human adenosine A3 receptor.
For `CN(C)c1nc(N)nc(-c2sc(NC(=O)c3ccco3)nc2-c2ccccc2)n1`, the Ratio Ki worked out at 5.
